Results as given in publication PMC3288537 (ACS Chemical Biology, 2011).

How the values were obtained:
Format in all cases: biochemical
VHR = VHR (Homo sapiens, UniProt P51452); experiment: Dose-response OMFP phosphatase assay, VHR; conditions: read-out: IC50 VHR; OMFP substrate
SHP1 = SHP1 (Homo sapiens, UniProt P29350); experiment: Dose-response OMFP phosphatase assay, SHP1; conditions: read-out: IC50 SHP1; OMFP substrate
Method in brief: (§1)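 Ten-point 2-fold dilution series of test compound prepared in DMSO. Fluorescence (ex 485/em 528 nm) read in kinetic mode over 10 min; progress-curve slopes taken as activity. IC50 by nonlinear regression (sigmoidal, variable slope).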

LYP = target: T1, LYP (Homo sapiens, UniProt Q9Y2R2); experiment: Dose-response OMFP phosphatase assay, LYP; conditions: read-out: IC50 LYP; OMFP substrate
T1 sequence (Q9Y2R2 1-807): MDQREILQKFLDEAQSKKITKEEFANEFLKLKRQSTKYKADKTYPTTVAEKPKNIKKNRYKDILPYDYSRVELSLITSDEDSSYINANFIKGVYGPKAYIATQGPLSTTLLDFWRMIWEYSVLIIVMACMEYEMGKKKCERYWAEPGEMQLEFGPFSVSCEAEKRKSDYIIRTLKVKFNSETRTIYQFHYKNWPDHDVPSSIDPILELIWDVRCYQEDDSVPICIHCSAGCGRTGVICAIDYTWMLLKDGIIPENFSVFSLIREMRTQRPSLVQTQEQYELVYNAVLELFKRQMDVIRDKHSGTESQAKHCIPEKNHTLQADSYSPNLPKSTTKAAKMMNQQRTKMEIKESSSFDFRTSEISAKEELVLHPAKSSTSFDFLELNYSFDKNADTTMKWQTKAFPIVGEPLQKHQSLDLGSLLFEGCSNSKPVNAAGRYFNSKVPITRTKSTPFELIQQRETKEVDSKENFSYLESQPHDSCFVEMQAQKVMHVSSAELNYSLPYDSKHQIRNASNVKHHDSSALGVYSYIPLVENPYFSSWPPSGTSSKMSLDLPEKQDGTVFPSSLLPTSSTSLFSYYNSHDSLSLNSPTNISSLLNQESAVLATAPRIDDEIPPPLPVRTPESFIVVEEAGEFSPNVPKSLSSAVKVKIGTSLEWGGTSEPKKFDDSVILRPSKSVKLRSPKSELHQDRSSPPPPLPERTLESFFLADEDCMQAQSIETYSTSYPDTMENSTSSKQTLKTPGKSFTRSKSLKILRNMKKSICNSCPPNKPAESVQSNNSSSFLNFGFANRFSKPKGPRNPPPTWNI

MKP-3 = target: T2, MKP-3 (Homo sapiens, UniProt Q16828); experiment: Dose-response OMFP phosphatase assay, MKP-3; conditions: read-out: IC50 MKP-3; OMFP substrate
T2 sequence (Q16828 1-381): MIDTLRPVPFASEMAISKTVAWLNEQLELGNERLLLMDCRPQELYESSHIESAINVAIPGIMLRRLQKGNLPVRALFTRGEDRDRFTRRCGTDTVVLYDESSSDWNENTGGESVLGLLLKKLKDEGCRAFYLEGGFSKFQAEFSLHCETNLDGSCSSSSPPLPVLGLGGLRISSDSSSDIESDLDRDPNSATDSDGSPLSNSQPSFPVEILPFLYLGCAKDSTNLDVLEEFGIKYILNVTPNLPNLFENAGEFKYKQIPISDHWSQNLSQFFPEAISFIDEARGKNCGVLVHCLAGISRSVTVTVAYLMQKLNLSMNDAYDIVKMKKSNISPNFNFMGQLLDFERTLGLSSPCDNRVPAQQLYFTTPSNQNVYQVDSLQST

HePTP = target: T3, HePTP (Homo sapiens, UniProt P35236); experiment: Michaelis-Menten kinetic studies with OMFP; conditions: various inhibitor and substrate concentrations
T3 sequence (P35236 1-360): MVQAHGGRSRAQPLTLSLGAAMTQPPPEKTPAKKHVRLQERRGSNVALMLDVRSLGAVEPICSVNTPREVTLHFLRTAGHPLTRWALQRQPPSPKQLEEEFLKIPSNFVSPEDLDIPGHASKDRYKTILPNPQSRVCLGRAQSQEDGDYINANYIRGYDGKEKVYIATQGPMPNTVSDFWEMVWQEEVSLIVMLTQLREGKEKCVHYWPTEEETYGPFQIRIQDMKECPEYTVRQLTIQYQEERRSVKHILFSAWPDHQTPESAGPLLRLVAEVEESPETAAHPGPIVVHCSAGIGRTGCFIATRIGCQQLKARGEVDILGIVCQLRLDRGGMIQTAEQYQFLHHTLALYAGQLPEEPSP
Method in brief: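 Started by adding OMFP at 0–400 μM. Initial rates read by fluorescence (ex 485/em 528 nm), corrected with no-enzyme controls. Eadie-Hofstee plots drawn; competing models compared by AICc.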

PTP1B = target: T4, PTP1B (Homo sapiens, UniProt P18031); experiment: Dose-response OMFP phosphatase assay, PTP1B; conditions: read-out: IC50 PTP1B; OMFP substrate
T4 sequence (P18031 1-435): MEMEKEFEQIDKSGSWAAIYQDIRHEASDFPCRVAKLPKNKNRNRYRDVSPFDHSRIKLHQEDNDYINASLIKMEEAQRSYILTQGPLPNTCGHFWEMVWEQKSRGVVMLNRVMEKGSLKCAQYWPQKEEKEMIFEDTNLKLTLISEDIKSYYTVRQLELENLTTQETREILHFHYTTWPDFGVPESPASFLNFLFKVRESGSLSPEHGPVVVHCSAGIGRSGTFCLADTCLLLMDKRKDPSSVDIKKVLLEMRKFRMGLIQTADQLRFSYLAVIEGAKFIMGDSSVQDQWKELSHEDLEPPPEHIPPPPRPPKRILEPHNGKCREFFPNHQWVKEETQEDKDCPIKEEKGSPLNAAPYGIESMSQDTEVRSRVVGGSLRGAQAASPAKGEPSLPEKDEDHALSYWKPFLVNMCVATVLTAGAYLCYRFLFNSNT

[1] = target: T5, HePTP-DM (K105A/T106A double mutant) (Homo sapiens, UniProt P35236, K126A/T127A); experiment: Dose-response OMFP phosphatase assay, HePTP K105A/T106A double mutant; conditions: read-out: IC50 HePTP-DM
T5 sequence (P35236 22-360 K126A/T127A limits assumed): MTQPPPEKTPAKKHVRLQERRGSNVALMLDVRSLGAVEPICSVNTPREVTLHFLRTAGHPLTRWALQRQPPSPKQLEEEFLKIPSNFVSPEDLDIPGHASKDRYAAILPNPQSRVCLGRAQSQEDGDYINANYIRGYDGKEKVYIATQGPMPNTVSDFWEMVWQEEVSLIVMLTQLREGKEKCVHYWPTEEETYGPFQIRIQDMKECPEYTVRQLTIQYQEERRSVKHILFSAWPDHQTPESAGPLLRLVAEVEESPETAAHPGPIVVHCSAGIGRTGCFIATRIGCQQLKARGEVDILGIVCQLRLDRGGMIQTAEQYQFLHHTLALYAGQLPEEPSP

LAR = LAR (Homo sapiens, UniProt P10586); experiment: Dose-response OMFP phosphatase assay, LAR; conditions: read-out: IC50 LAR; OMFP substrate
Method in brief: as §1

VHR, sequence (P51452 whole entry, species assumed): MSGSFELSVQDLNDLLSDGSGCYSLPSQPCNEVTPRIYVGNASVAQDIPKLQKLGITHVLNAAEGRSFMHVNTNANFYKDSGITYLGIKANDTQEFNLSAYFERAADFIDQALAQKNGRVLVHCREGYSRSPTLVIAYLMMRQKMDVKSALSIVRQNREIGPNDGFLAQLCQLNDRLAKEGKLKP
SHP1, sequence (P29350 whole entry): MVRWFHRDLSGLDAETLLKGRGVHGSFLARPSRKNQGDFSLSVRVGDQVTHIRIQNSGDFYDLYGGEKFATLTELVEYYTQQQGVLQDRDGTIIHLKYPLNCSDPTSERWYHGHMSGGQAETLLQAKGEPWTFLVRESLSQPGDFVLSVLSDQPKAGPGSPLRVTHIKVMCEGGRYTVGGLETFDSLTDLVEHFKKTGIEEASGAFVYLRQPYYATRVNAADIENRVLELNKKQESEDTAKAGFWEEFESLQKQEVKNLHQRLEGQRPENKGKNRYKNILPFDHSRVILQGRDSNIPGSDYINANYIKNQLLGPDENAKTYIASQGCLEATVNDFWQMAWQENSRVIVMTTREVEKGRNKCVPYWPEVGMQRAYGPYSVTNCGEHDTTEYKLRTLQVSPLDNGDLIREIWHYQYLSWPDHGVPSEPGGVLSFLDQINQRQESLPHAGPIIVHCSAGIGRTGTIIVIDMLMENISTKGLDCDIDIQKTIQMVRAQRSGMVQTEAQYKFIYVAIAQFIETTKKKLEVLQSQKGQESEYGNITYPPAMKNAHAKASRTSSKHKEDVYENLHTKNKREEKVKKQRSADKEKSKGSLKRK
LAR, sequence (P10586 30-1907, species assumed): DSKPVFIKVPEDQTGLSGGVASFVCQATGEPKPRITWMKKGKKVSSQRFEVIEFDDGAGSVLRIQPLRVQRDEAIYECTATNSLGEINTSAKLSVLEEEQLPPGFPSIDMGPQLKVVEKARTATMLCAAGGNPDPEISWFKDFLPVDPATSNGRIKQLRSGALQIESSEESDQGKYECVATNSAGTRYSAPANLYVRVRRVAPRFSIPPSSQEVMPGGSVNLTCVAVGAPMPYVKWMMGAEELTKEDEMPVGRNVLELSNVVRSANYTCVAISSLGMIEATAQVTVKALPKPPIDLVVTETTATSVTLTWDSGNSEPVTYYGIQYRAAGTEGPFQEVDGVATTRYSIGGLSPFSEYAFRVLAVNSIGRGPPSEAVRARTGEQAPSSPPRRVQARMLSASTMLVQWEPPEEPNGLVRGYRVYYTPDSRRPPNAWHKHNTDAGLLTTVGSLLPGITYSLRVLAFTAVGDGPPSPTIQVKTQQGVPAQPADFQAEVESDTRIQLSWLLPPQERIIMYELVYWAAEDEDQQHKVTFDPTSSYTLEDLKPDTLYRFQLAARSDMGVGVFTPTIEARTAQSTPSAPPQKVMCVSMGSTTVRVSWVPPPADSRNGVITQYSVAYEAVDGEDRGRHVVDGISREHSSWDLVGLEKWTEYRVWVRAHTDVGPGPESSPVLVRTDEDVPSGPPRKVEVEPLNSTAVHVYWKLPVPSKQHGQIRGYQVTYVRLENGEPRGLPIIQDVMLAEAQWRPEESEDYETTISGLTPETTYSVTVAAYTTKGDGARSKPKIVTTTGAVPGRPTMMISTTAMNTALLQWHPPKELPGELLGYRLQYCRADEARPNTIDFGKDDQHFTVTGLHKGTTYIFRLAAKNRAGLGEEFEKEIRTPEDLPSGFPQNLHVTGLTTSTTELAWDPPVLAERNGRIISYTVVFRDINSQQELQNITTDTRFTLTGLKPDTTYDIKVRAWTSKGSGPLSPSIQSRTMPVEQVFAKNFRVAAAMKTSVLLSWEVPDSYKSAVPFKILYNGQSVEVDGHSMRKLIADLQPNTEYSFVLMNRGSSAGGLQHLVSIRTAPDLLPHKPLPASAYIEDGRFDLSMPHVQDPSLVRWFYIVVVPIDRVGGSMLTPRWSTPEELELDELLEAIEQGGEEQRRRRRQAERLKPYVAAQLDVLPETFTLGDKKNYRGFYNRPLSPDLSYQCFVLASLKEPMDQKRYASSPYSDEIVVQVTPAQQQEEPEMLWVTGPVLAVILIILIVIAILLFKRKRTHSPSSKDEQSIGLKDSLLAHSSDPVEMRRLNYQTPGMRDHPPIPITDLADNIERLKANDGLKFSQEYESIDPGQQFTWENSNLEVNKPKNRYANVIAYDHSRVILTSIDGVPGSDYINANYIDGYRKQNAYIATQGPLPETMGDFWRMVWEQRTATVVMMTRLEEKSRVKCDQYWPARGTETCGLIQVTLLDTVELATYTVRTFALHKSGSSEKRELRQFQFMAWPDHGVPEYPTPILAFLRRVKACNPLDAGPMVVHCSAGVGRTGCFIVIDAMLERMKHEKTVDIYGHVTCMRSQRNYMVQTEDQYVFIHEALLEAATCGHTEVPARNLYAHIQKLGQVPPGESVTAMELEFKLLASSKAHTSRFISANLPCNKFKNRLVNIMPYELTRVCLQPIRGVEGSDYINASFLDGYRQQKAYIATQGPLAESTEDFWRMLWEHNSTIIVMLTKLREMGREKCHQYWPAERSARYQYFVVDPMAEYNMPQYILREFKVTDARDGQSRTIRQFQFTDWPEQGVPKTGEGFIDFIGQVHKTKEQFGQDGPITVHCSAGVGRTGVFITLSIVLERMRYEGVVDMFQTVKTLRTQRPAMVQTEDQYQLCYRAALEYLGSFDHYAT

With `O=C(O)c1ccccc1-c1ccc(/C=c2\sc3nc4cc(Br)cnc4n3c2=O)o1` [Compound 1] the IC50 (VHR) was 1900 nM, the IC50 (SHP1) was 2500 nM and the IC50 (LYP) was 1900 nM. The IC50 (MKP-3) was 5200 nM, the inhibition pattern (HePTP) was “mixed inhibition pattern” and the IC50 (PTP1B) was 1700 nM. It also gave an IC50 [1] of 6600 nM and an IC50 (LAR) of 73000 nM.
